Measurements published in ChEMBL document CHEMBL1955767, “Synthesis and biological evaluation of piperidine-substituted triazine derivatives as HIV-1 non-nucleoside reverse transcriptase inhibitors” (Eur J Med Chem, 2012).
Where a name gives a salt, the structure may show the parent alone. Calls of active or inactive are those of the source. The calls are words filed in the database; no cut-off is given here.

Tests used:
[1] = tested on: Human immunodeficiency virus 1; assay: Antiviral activity against HIV1 expressing reverse transcriptase K103N/Y181C mutant infected in human MT4 cells assessed as protection against virus-induced cytotoxicity after 5 days by MTT assay; assay type: functional, organism-based; conditions: Human immunodeficiency virus 1, MT4, 120 h
How it was run: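 MT-4 cells, in exponential growth, pelleted and resuspended at 6×10^5 cells/mL, then infected or mock-infected. Compound added at start as serial fivefold dilutions in triplicate wells. Viability read by MTT reduction to formazan at 540 and 690 nm after 5 days.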

[2] = Cytotoxicity against human MT4 cells after 5 days by MTT assay; assay type: cell-based
How it was run: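 Mock-infected MT-4 cells (6×10^5 cells/mL) received serial fivefold compound dilutions in triplicate, run in parallel with the infected series. After 5 days, viability measured by MTT formazan absorbance at 540 and 690 nm, using the median OD of three wells.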

[3] = Selectivity index, ratio of CC50 for human MT4 cells to EC50 for HIV1 3B; assay type: toxicity, cell-based; conditions: read-out: Ratio CC50/EC50
How it was run: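 Ratio CC50/EC50, both taken from the same 5-day MTT run in MT-4 cells. CC50 is from mock-infected wells.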

[4] = tested on: Human immunodeficiency virus 2; assay: Antiviral activity against HIV2 ROD infected in human MT4 cells assessed as inhibition of viral replication; assay type: functional, organism-based; conditions: ISOLATE ROD
How it was run: (§1)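 MT-4 cells (6×10^5 cells/mL) infected with HIV-1 IIIB or HIV-2 ROD at 100–300 CCID50. Compounds added at 10× stock as serial fivefold dilutions in triplicate, with untreated infected and mock-infected controls run alongside. Viability read by MTT reduction at 540 and 690 nm 5 days post-infection, using the median OD of three wells.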

[5] = tested on: Human immunodeficiency virus 1; assay: Antiviral activity against HIV1 3B infected in human MT4 cells assessed as protection against virus-induced cytotoxicity after 5 days by MTT assay; assay type: functional, organism-based; conditions: Human immunodeficiency virus 1, 3B, MT4, 120 h; how it was run: as §1
[6] = target: Human immunodeficiency virus type 1 reverse transcriptase (Human immunodeficiency virus 1, UniProt Q72547); assay: Inhibition of HIV1 reverse transcriptase assessed as incorporation of biotin-dUTP into poly(rA)-oligo(dT)
How it was run: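 ELISA-format RT kit with a poly(rA)-oligo(dT) homopolymer template/primer bound to the plate. Wild-type HIV-1 RT activity measured as biotin-dUTP incorporation into the template.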

SMILES	EC50 [1] [µM]	CC50 at 120 h [2] [µM]	selectivity ratio [3]	Activity [4]	EC50 [5] [µM]	IC50 [6] [µM]
Cc1cc(C#N)cc(C)c1Oc1nc(Nc2ccc(C#N)cc2)nc(N)c1Br [ETRAVIRINE]	0.026	> 4.6	–	–	–	–
O=C1Nc2ccc(Cl)cc2[C@@](C#CC2CC2)(C(F)(F)F)O1 [EFAVIRENZ]	0.57	> 6.3	> 1190	–	–	–
COc1nc(Nc2c(C)cc(C)cc2C)nc(NC2CCN(C(=O)c3ccc([N+](=O)[O-])cc3)CC2)n1	> 25.2	≥ 25.2	≥ 6	inactive	4.37	–
COc1nc(Nc2c(C)cc(C)cc2C)nc(NC2CCN(Cc3ccccc3C#N)CC2)n1	6.7	28	1460	inactive	0.0192	–
CNc1nc(Nc2c(C)cc(C)cc2C)nc(NC2CCN(Cc3ccccc3C#N)CC2)n1	4.6	24.7	2500	inactive	0.0099	–
COc1nc(Nc2c(C)cc(C)cc2C)nc(NC2CCN(C(=O)c3ccc(O)cc3)CC2)n1	> 121	121	73	inactive	1.66	–
CNc1nc(Nc2c(C)cc(C)cc2C)nc(NC2CCN(Cc3ccc(F)cc3)CC2)n1	4.9	25.6	2880	inactive	0.0102	–
COc1nc(Nc2c(C)cc(C)cc2C)nc(NC2CCN(Cc3ccc(F)cc3)CC2)n1	6.5	24.7	2140	inactive	0.0115	–
CNc1nc(Nc2c(C)cc(C)cc2C)nc(NC2CCN(Cc3cccc(C#N)c3)CC2)n1	4.6	23	3240	inactive	0.007	1.97
Cc1cn([C@H]2C[C@H](N=[N+]=[N-])[C@@H](CO)O2)c(=O)[nH]c1=O [ZIDOVUDINE]	0.0086	250	12200	–	0.0206	–
CNc1nc(Nc2c(C)cc(C)cc2C)nc(NC2CCN(C(=O)c3ccc(C(=O)O)cc3)CC2)n1	> 255	≥ 255	≥ 2	inactive	≥ 127	–
CNc1nc(Nc2c(C)cc(C)cc2C)nc(NC2CCN(Cc3ccc(C#N)cc3)CC2)n1	1.3	10	1190	inactive	0.0085	–
COc1nc(Nc2c(C)cc(C)cc2C)nc(NC2CCN(Cc3ccc(C#N)cc3)CC2)n1	1.6	14.6	1600	inactive	0.0092	1.77
Cc1ccnc2c1NC(=O)c1cccnc1N2C1CC1 [NEVIRAPINE]	11.2	> 15	–	–	0.0901	–
COc1nc(Nc2c(C)cc(C)cc2C)nc(NC2CCN(Cc3ccc([N+](=O)[O-])cc3)CC2)n1	≥ 6.1	15.4	1640	inactive	0.0094	–
COc1nc(Nc2c(C)cc(C)cc2C)nc(NC2CCN(Cc3cccc(C#N)c3)CC2)n1	4.6	23.5	2380	inactive	0.0098	–
COc1nc(Nc2c(C)cc(C)cc2C)nc(NC2CCN(C(=O)c3ccc(C(=O)O)cc3)CC2)n1	> 149	≥ 149	≥ 4	inactive	36.2	–
CNc1nc(Nc2c(C)cc(C)cc2C)nc(NC2CCN(Cc3ccc(OC)cc3)CC2)n1	5.8	22.1	2310	inactive	0.0095	–
CNc1nc(Nc2c(C)cc(C)cc2C)nc(NC2CCN(Cc3ccc([N+](=O)[O-])cc3)CC2)n1	≥ 2.6	10.2	1230	inactive	0.0082	–
CC(C)Nc1cccnc1N1CCN(C(=O)c2cc3cc(NS(C)(=O)=O)ccc3[nH]2)CC1 [DELAVIRDINE MESYLATE]	> 36.2	> 36.2	> 1100	–	0.0326	–
COc1ccc(CN2CCC(Nc3nc(Nc4c(C)cc(C)cc4C)nc(OC)n3)CC2)cc1	7.4	19.8	2040	inactive	0.0097	–
CNc1nc(Nc2c(C)cc(C)cc2C)nc(NC2CCN(C(=O)c3ccccc3)CC2)n1	> 30.9	30.9	132	inactive	0.224	–
CNc1nc(Nc2c(C)cc(C)cc2C)nc(NC2CCN(C(=O)c3ccc(O)cc3)CC2)n1	> 55.4	55.4	60	inactive	0.932	–
CNc1nc(Nc2c(C)cc(C)cc2C)nc(NC2CCN(Cc3ccccc3)CC2)n1	5	28.4	3190	inactive	0.0088	2.46
Nc1ccn([C@H]2CC[C@@H](CO)O2)c(=O)n1 [ZALCITABINE]	–	> 94.7	> 93	–	1.04	–
COc1nc(Nc2c(C)cc(C)cc2C)nc(NC2CCN(C(=O)c3ccccc3)CC2)n1	> 28.8	28.8	16	inactive	1.79	–
CNc1nc(Nc2c(C)cc(C)cc2C)nc(NC2CCN(C(=O)c3ccc([N+](=O)[O-])cc3)CC2)n1	> 33.2	33.2	18	inactive	1.79	–
COc1nc(Nc2c(C)cc(C)cc2C)nc(NC2CCN(Cc3ccccc3)CC2)n1	4.8	28.6	2510	inactive	0.0113	–
